According to ChEMBL document CHEMBL1124597, “Quinones. 4. Novel eicosanoid antagonists: synthesis and pharmacological evaluation” (J Med Chem, 1989):

Tests used:
Oryctolagus cuniculus [1] = organism: Oryctolagus cuniculus; test: In vitro percent inhibition against U-44,069 (10e-7 M) induced contraction of rabbit aorta at 10e-5 M concentration.; assay type: functional
Outline: (§1)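 Rabbit aortic strips (2-3 mm × 3 cm) in Krebs-Henseleit, 37 °C, 95% O2/5% CO2, 2 g resting tension, isometric recording. Drugs (final 10⁻⁵ to 10⁻⁸ M, 0.01% DMSO) added 10 min before U-44069 (2-6 nM, about 50% of the 30 mM KCl contraction). Percent inhibition, or concentration reducing contraction by 50%; duplicate means.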

Oryctolagus cuniculus [2] = organism: Oryctolagus cuniculus; test: In vitro concentration that reduced U-44069-induced contraction of the rabbit aorta by 50%; assay type: functional; outline: as §1
Oryctolagus cuniculus [3] = organism: Oryctolagus cuniculus; test: In vitro percent inhibition against U-44,069 (10e-7 M) induced contraction of rabbit aorta at 10e-6 M concentration; assay type: functional; outline: as §1
Oryctolagus cuniculus [4] = organism: Oryctolagus cuniculus; test: In vitro percent inhibition against U-44,069 (10e-7 M) induced contraction of rabbit aorta at 10e-7 M concentration; assay type: functional; outline: as §1
Cavia porcellus [5] = test: In vivo percentage of inhibition against LTD -induced bronchoconstriction in guinea pig at a concentration of 20 mg/kg after 1 hour of oral administration; assay type: functional
Outline: (§2)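 Urethane-anesthetized (1.5 g/kg ip) guinea pigs given gallamine (1 mg/kg iv); bronchoconstriction measured by Konzett-Rössler overflow. Challenge was U-46619, LTD4 or PAF at 10 μg/kg iv, or IgG1-mediated in animals sensitized ip with egg albumin (1 mg/kg)/FCA and used 3 weeks later. Drug given orally in 5% gum arabic 1 h before challenge; n = 8. ID50 = dose giving 50% inhibition.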

Cavia porcellus [6] = test: In vivo percentage of inhibition against LTD -induced bronchoconstriction in guinea pig at a concentration of 5 mg/kg after 1 hour of oral administration; assay type: functional; outline: as §2
Cavia porcellus [7] = test: In vivo percentage of inhibition against U-46619 -induced bronchoconstriction in guinea pig at a concentration of 5 mg/kg after 1 hour of oral administration.; assay type: functional; outline: as §2
Cavia porcellus [8] = test: In vivo percentage of inhibition against U-46619-induced bronchoconstriction in guinea pig at a concentration of 20 mg/kg when after 1 hour of oral administration; assay type: functional; outline: as §2
Cavia porcellus [9] = organism: Cavia porcellus; test: In vitro concentration that reduced U-44069-induced aggregation of guinea pig platelets by 50%; assay type: functional
Outline: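 PRP from conscious male guinea pigs, blood taken by cardiac puncture into 3.15% citrate (1:9); platelets adjusted to 450 000/μL. PRP preincubated 2 min at 37 °C, then incubated 2 min with U-44069 at a concentration giving submaximal aggregation. IC50 = antagonist concentration reducing aggregation by 50%.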

Oryctolagus cuniculus [10] = organism: Oryctolagus cuniculus; test: In vitro concentration that reduced U-44069-induced contraction of the rabbit aorta; assay type: functional; conditions: read-out: pA2 (converted); outline: as §1
Cavia porcellus [11] = organism: Cavia porcellus; test: In vitro concentration that reduced U-46619-induced contraction of guinea pig lung; conditions: read-out: pA2 (converted)
Oryctolagus cuniculus [12] = organism: Oryctolagus cuniculus; test: Percent inhibition of compound against U-44,069 (10e-7 M) induced contraction of rabbit aorta at 3*10e-8 M concentration; assay type: functional; outline: as §1

| Compound | Inhibition (Oryctolagus cuniculus [1]) [%] | Inhibition (Oryctolagus cuniculus [3]) [%] | other results |
| --- | --- | --- | --- |
| CC1=C(C)C(=O)C(CCCCCCC(=O)O)=C(C)C1=O | 8 | – | – |
| CC1=C(C)C(=O)C(C(CCCCCC(=O)NC(C)C)c2ccccc2)=C(C)C1=O (stereo not given) | 8 | – | – |
| CC1=C(C)C(=O)C(C(CCCCCCC(=O)O)c2ccccc2)=C(C)C1=O (stereo not given) | 98 | 0 | IC50 (Oryctolagus cuniculus [2]): 3.2 µM |
| CC1=C(C)C(=O)C(C(CCC(=O)O)c2ccccc2)=C(C)C1=O (stereo not given) | 0 | – | – |
| CC1=C(C)C(=O)C(C(CCCCCC(=O)NC(C)c2ccccc2)c2ccccc2)=C(C)C1=O (stereo not given) | 33 | – | – |
| CCCCCCC(C1=C(C)C(=O)C(C)=C(C)C1=O)c1ccccc1 (stereo not given) | 25 | – | – |
| CC1=C(C(CCCCCC(=O)O)c2ccccc2)C(=O)c2ccccc2C1=O (stereo not given) | 100 | 99 | IC50 (Oryctolagus cuniculus [2]): 0.24 µM; Inhibition (Oryctolagus cuniculus [4]): 20% |
| CC1=C(C)C(=O)C(C(CCCCCC(=O)O)c2ccccc2C)=C(C)C1=O (stereo not given) | 99 | 0 | IC50 (Oryctolagus cuniculus [2]): 3.2 µM |
| CC1=C(C)C(=O)C(C(CCCCC(=O)O)c2ccccc2)=C(C)C1=O (stereo not given) | 63 | – | – |
| CC1=C(C)C(=O)C(C(CCCCCC(=O)NCC(=O)O)c2ccccc2)=C(C)C1=O (stereo not given) | 0 | – | – |
| CC1=C(C)C(=O)C([C@@H](CCCCCC(=O)O)c2ccccc2)=C(C)C1=O | – | – | inhibition in vivo at 20 mg/kg (Cavia porcellus [5]): 65%; inhibition in vivo at 5 mg/kg (Cavia porcellus [6]): 27%; inhibition in vivo at 5 mg/kg (Cavia porcellus [7]): 47%; inhibition in vivo at 20 mg/kg (Cavia porcellus [8]): 68%; IC50 (Cavia porcellus [9]): 13 µM; Kb (Oryctolagus cuniculus [10]): 0.229 µM; Kb (Cavia porcellus [11]): 0.295 µM |
| CC1=C(C)C(=O)C(C(CCC(=O)NCC(=O)O)c2ccccc2)=C(C)C1=O (stereo not given) | 0 | – | – |
| COc1ccc(C(CCCCCC(=O)O)C2=C(C)C(=O)C(C)=C(C)C2=O)cc1 (stereo not given) | 100 | 3 | IC50 (Oryctolagus cuniculus [2]): 3 µM |
| COc1ccccc1C(CCCCCC(=O)O)C1=C(C)C(=O)C(C)=C(C)C1=O (stereo not given) | 0 | – | – |
| CC1=C(C)C(=O)C(C(C)CCCCCC(=O)O)=C(C)C1=O (stereo not given) | 0 | – | – |
| CC1=C(C)C(=O)C(C(CCCCCC(=O)O)c2ccc(F)cc2)=C(C)C1=O (stereo not given) | 100 | 100 | Inhibition (Oryctolagus cuniculus [12]): 20%; IC50 (Oryctolagus cuniculus [2]): 0.048 µM; Inhibition (Oryctolagus cuniculus [4]): 96% |
| CC1=C(C)C(=O)C(C(CCc2cccc(C(=O)O)c2)c2ccccc2)=C(C)C1=O (stereo not given) | 89 | 0 | – |
| CC1=C(C)C(=O)C(C(CCOc2cccc(C(=O)O)c2)c2ccccc2)=C(C)C1=O (stereo not given) | 2 | – | – |
| CC1=C(C)C(=O)C(C(CCCC(=O)O)c2ccccc2)=C(C)C1=O (stereo not given) | 24 | – | – |
| CC1=C(C)C(=O)C(C(CCCCCC(=O)O)c2ccc(C(C)C)cc2)=C(C)C1=O (stereo not given) | 4 | – | – |
